Reference: ChEMBL document CHEMBL1121477, “Noval antitumor nitrosoureas and related compounds and their reactions with DNA” (1980)
Several values for one entry are separate records, joined by “and”; a condition that tells them apart may be missing. Identical values can stand only once.

How the values were obtained:
[1] = Percent ability of compound to produce DNA interstrand cross-links was determined by the ethidium fluorescence assay at 6 hr and compared with antileukemic property; assay type: functional; set-up: concentration or dose not given beside the values
Procedure, shortened: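 λ-DNA (1.0 A260 unit) was incubated with 5 mM compound in 50 mM potassium phosphate pH 7.2 at 37 °C. Aliquots went into 20 mM potassium phosphate pH 11.8, 0.4 mM EDTA and 0.5 µg/mL ethidium, were heated at 96 °C for 3 min and rapidly cooled. Fluorescence relative to control ×100 gives % DNA molecules with ≥1 interstrand cross-link; accuracy about ±2%.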

[2] = test system: L1210; experiment: Antitumor activity against lymphoid leukemia L1210 cell implanted in mice was measured by %T/C at a dosage of 1.3 mg/kg; assay type: functional, Mus musculus
[3] = test system: L1210; experiment: Antitumor activity against lymphoid leukemia L1210 cell implanted in mice was measured by wt.change of treated mice minus wt. change of control mice at 1.3 mg/kg from day 0-5 (-2.9/0.3); assay type: functional, Mus musculus
[4] = test system: L1210; experiment: Antitumor activity against lymphoid leukemia L1210 cell implanted in mice was measured by mean survival of mice expressed as treated/control at a dosage of 1.3 mg/kg (25.3/9.6); assay type: functional, Mus musculus
[5] = Compound was evaluated for its ability to exhibit alkylating property toward DNA at 5 mM in 180 min; assay type: functional
Procedure, shortened: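 Alkylation was measured with PM2 covalently closed circular DNA (1.2 A280 units, 90% CCC) and 5 mM agent in 200 µL at 37 °C. Aliquots were taken into 20 mM potassium phosphate pH 11.8, 0.4 mM EDTA and 0.5 µg/mL ethidium, heated at 96 °C for 4 min, then rapidly cooled. Fluorescence loss relative to control gives the extent of alkylation.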

[6] = test system: L1210; experiment: Antitumor activity against lymphoid leukemia L1210 cell implanted in mice was measured by number of survivors on day 5 at a dosage of 1.3 mg/kg (6/6); assay type: functional, Mus musculus
[7] = test system: Mus musculus; experiment: Antitumor activity against lymphoid leukemia L1210 cell implanted in mice was measured by number of survivors on day 5 at a dosage of 0.9 mg/kg (6/6); assay type: functional
[8] = test system: Mus musculus; experiment: Antitumor activity against lymphoid leukemia L1210 cell implanted in mice was measured by %T/C at a dosage of 0.9 mg/kg; assay type: functional
[9] = test system: Mus musculus; experiment: Antitumor activity against lymphoid leukemia L1210 cell implanted in mice was measured by wt.change of treated mice minus wt. change of control mice at 0.9 mg/kg from day 0-5 (-1.4/0.4); assay type: functional
[10] = test system: Mus musculus; experiment: Antitumor activity against lymphoid leukemia L1210 cell implanted in mice was measured by mean survival of mice expressed as treated/control at a dosage of 0.9 mg/kg (15.6/11.1); assay type: functional
[11] = test system: L1210; experiment: Antitumor activity against lymphoid leukemia L1210 cell implanted in mice was measured by mean survival of mice expressed as treated/control at a dosage of 100 mg/kg (15.4/9.7); assay type: functional, Mus musculus
Procedure, shortened: (§1)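 L1210 leukemia cells (10^5) implanted intraperitoneally in mice on day 0. Compounds were suspended in saline plus Tween 80 and injected intraperitoneally within 5 min of preparation, following Cancer Chemotherapy National Service Center specifications; dose is given per day. Read-outs were weight change from day 0 to 5 (treated vs control), survivors on day 5, mean survival time treated/control, and %T/C.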

[12] = test system: L1210; experiment: Antitumor activity against lymphoid leukemia L1210 cell implanted in mice was measured by wt.change of treated mice minus wt. change of control mice at 100 mg/kg from day 0-5 (-2.2/1.4); assay type: functional, Mus musculus; procedure, shortened: as §1
[13] = test system: L1210; experiment: Antitumor activity against lymphoid leukemia L1210 cell implanted in mice was measured by %T/C at a dosage of 100 mg/kg; assay type: functional, Mus musculus; procedure, shortened: as §1
[14] = test system: L1210; experiment: Antitumor activity against lymphoid leukemia L1210 cell implanted in mice was measured by number of survivors on day 5 at a dosage of 100 mg/kg (6/6); assay type: functional, Mus musculus; procedure, shortened: as §1
[15] = test system: L1210; experiment: Antitumor activity against lymphoid leukemia L1210 cell implanted in mice was measured by %T/C on a 1-9 day schedule; assay type: functional, Mus musculus
[16] = test system: L1210; experiment: Antitumor activity against lymphoid leukemia L1210 cell implanted in mice was measured by mean survival of mice expressed as treated/control at a dosage of 200 mg/kg (14.9/9.8); assay type: functional, Mus musculus; procedure, shortened: as §1
[17] = test system: L1210; experiment: Antitumor activity against lymphoid leukemia L1210 cell implanted in mice was measured by number of survivors on day 5 at a dosage of 200 mg/kg (6/6); assay type: functional, Mus musculus; procedure, shortened: as §1
[18] = test system: L1210; experiment: Antitumor activity against lymphoid leukemia L1210 cell implanted in mice was measured by wt.change of treated mice minus wt. change of control mice at 200 mg/kg from day 0-5 (-4.4/1.4); assay type: functional, Mus musculus; procedure, shortened: as §1
[19] = test system: L1210; experiment: Antitumor activity against lymphoid leukemia L1210 cell implanted in mice was measured by %T/C at a dosage of 200 mg/kg; assay type: functional, Mus musculus; procedure, shortened: as §1
[20] = test system: L1210; experiment: Antitumor activity against lymphoid leukemia L1210 cell implanted in mice was measured by %T/C at a dosage of 1 mg/kg; assay type: functional, Mus musculus
[21] = test system: L1210; experiment: Antitumor activity against lymphoid leukemia L1210 cell implanted in mice was measured by mean survival of mice expressed as treated/control at a dosage of 1 mg/kg (12.3/10.5); assay type: functional, Mus musculus
[22] = test system: L1210; experiment: Antitumor activity against lymphoid leukemia L1210 cell implanted in mice was measured by mean survival of mice expressed as treated/control at a dosage of 200 mg/kg (16.4/16.9); assay type: functional, Mus musculus; procedure, shortened: as §1
[23] = test system: L1210; experiment: Antitumor activity against lymphoid leukemia L1210 cell implanted in mice was measured by wt.change of treated mice minus wt. change of control mice at 200 mg/kg from day 0-5 (-1.1/1.4); assay type: functional, Mus musculus; procedure, shortened: as §1

Q: What does the source list for `NC(=O)N(CCCl)N=O`?
A: Activity [1]: 37%; T/C [2]: 263%; Change in weight [3]: -2.9 g; Mean survival [4]: 25.3 time day-1; Alkylation [5]: 70%; Survivals [6]: 6

Q: Which Alkylation [5] does the source give for `O=S(=O)(OCCCl)C(F)(F)F` here?
A: 40%

Q: What does the source list for `CCOC(=O)N(CCCl)N=O`?
A: Survivals [7]: 6; Activity [1]: 12% and 24% and 28%; T/C [8]: 140%; Change in weight [9]: -1.4 g; Mean survival [10]: 15.6 time day-1

Q: Which Alkylation [5] does the source give for `O=[N+]([O-])c1ccc(S(=O)(=O)OCCCl)cc1` here?
A: 0%

Q: What does the source list for `O=NN(CC[S+]([O-])CCCl)C(=O)NC1CCCCC1` (stereo not given)?
A: Mean survival [11]: 15.4 time day-1; Activity [1]: 0%; Change in weight [12]: -2.2 g; T/C [13]: 159%; Survivals [14]: 6; Alkylation [5]: 84%

Q: With `O=NN(CCCl)C(=O)OCCCSSCCCOC(=O)N(CCCl)N=O` as the molecule, how does the Activity [1] read?
A: 8% and 25% and 21%

Q: What about the T/C [15] of the same molecule?
A: 136%

Q: For `O=NN(CCOCCCl)C(=O)NC1CCCCC1`, which Mean survival [16] is on record?
A: 14.9 time day-1

Q: And the Activity [1]?
A: 0%

Q: And the Survivals [17]?
A: 6

Q: And the Change in weight [18]?
A: -4.4 g

Q: And the Alkylation [5]?
A: 66%

Q: And the T/C [19]?
A: 152%

Q: Which Activity [1] does the source give for `Cc1ccc(S(=O)(=O)N(CCCl)N=O)cc1` here?
A: 0%

Q: And the T/C [20]?
A: 117%

Q: And the Mean survival [21]?
A: 12.3 time day-1

Q: With `O=NN(CCSCCO)C(=O)NC1CCCCC1` as the molecule, how does the Mean survival [22] read?
A: 16.4 time day-1

Q: And the Activity [1]?
A: 0%

Q: And the Survivals [17]?
A: 6

Q: And the Change in weight [23]?
A: -1.1 g

Q: What about the Alkylation [5] of the same molecule?
A: 96%

Q: And the T/C [19]?
A: 110%

Q: Which Alkylation [5] does the source give for `CS(=O)(=O)OCCCl` here?
A: 0%

Q: Which Alkylation [5] does the source give for `Cc1ccc(S(=O)(=O)OCCCl)cc1` here?
A: 0%

Q: With `CC(=O)N(CCCl)N=O` as the molecule, how does the Activity [1] read?
A: 44%

Q: With `CCN(N=O)C(N)=O` as the molecule, how does the Alkylation [5] read?
A: 53%
